Published values gathered from unrelated publications.
Lines come from different studies, so protocols differ.
Effect on: metabolic stability
Host: human
Matrix: liver microsomes

`COc1cc2[nH]c(C)c(-c3ccc(OC(C)C)cc3)c(=O)c2cc1Cl` has a microsomal CLint of 8 µL/min/mg (1 µM).
`CN(c1ccc(F)cc1)c1c(-c2cc(Cl)ccn2)nc2ccccn12` gave a microsomal CLint of 190 µL/min/mg (3 µM; pH 7.4).
For `c1ccc(-c2nc(NCc3nccs3)c3ccccc3n2)nc1`, the microsomal CLint was 36 µL/min/mg.
The microsomal CLint of `FC(F)(F)c1cccc(Nc2c(-c3ccccn3)nc3ccccn23)c1` is reported as 59 µL/min/mg (3 µM; pH 7.4).
`COc1cc2[nH]c(C)c(-c3ccoc3)c(=O)c2cc1Cl` gave a microsomal CLint of 93 µL/min/mg (1 µM).
For `O=S(=O)(c1ccc(-c2ccc3nccc(Nc4cncs4)c3c2)cc1)N1CCOCC1`, the microsomal CLint was 29.5 µL/min/mg.
For `COc1cc2[nH]c(C)c(-c3ccco3)c(=O)c2cc1Cl`, the microsomal CLint was 59 µL/min/mg (1 µM).
With `c1ccc(-c2nc(N3CCc4ncccc4C3)c3ccccc3n2)nc1` the microsomal CLint was 71 µL/min/mg.
`COc1cccnc1-c1nc2ccccn2c1N(C)c1ccc(F)cc1` has a microsomal CLint of > 300 µL/min/mg (3 µM; pH 7.4).
`COc1ccc(Nc2ccnc3ccc(-c4ccc(S(=O)(=O)N5CCOCC5)cc4)cc23)cc1Cl` has a microsomal CLint of 102 µL/min/mg.
For `CCN(CC)CCNC(=O)c1c(C)[nH]c(/C=C2\C(=O)Nc3ccc(F)cc32)c1C`, the microsomal CLint was 19 µL/min/mg (1 µM; pH 7.4).
`Fc1cccc(F)c1-c1nc(N2CCC(c3ccccn3)C2)c2ccccc2n1` (stereo not shown) gave a microsomal CLint of 114 µL/min/mg.
`CS(=O)(=O)c1ccc(-c2c(-c3ccccn3)nc3n2CCC3)cc1` gave a microsomal CLint of < 3 µL/min/mg (3 µM; pH 7.4).
`Fc1ccccc1-c1nc(N2CCC(c3ccccn3)C2)c2ccccc2n1` (stereo not shown) gave a microsomal CLint of 186 µL/min/mg.
For `CCc1nnc(Nc2ccnc3ccc(-c4ccc(S(=O)(=O)N5CCOCC5)cc4)cc23)s1`, the microsomal CLint was 59.3 µL/min/mg.
With `Cc1cc(Nc2ccc(C(F)(F)F)cc2)n2nc(C(F)(F)F)nc2n1` the microsomal CLint was < 6 µL/min/mg (1 µM; pH 7.4).
For `COc1ccc(-c2nc3ccc(OC)cn3c2Nc2ccc(F)cc2)nc1`, the microsomal CLint was 44 µL/min/mg (3 µM; pH 7.4).
For `N#Cc1ccccc1-c1nc(N2CCC(c3ccccn3)C2)c2ccccc2n1` (stereo not shown), the microsomal CLint was 350 µL/min/mg.
`O=C(N[C@H](Cc1ccccc1)C(=O)Nc1ccccc1N1CCS(=O)(=O)CC1)c1ccccc1F` gave a microsomal CLint of 1110 µL/min/mg (2 µM; 40 min; pH 7.4).
`c1ccc(-c2nc(N3CCCC(c4ccccn4)C3)c3ccccc3n2)nc1` (stereo not shown) gave a microsomal CLint of 113 µL/min/mg.
For `CCOc1ccc2ccc(=O)oc2c1`, the microsomal CLint was 146 µL/min/mg (1 µM; pH 7.4).
For `CCn1ncc2c(N3CCC(c4ccccn4)C3)nc(-c3ccccn3)nc21` (stereo not shown), the microsomal CLint was < 1 µL/min/mg.
The microsomal CLint of `COc1cc2[nH]c(C)c(-c3ccc(CO)cc3)c(=O)c2cc1Cl` is reported as < 7 µL/min/mg (1 µM).
For `Fc1ccc(Nc2c(-c3cccnn3)nc3ccccn23)cc1`, the microsomal CLint was 64 µL/min/mg (3 µM; pH 7.4).
`Cc1cc(Nc2ccc(C(F)(F)F)cc2)c2ccccc2n1` has a microsomal CLint of 4.8 µL/min/mg.
